In ChEMBL document CHEMBL1671716, “Antimicrobial susceptibility patterns for recent clinical isolates of anaerobic bacteria in South Korea” (2010):

Experiments:
[1] = tested on: Prevotella bivia; assay: Antimicrobial activity against Prevotella bivia after 48 hrs by agar dilution method; assay type: functional
In short: (§1)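 CLSI agar dilution (M11-A7); inoculum 10^5 CFU applied by replicator; plates incubated anaerobically 48 h at 37°C. For piperacillin-tazobactam, tazobactam held constant at 4 μg/ml.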

[2] = tested on: Schaalia odontolytica; assay: Antimicrobial activity against Actinomyces odontolyticus assessed as percent susceptible isolates after 48 hrs by agar dilution method; assay type: functional
[3] = tested on: Eggerthella lenta; assay: Antimicrobial activity against Eubacterium lentum after 48 hrs by agar dilution method; assay type: functional; in short: as §1
[4] = tested on: Prevotella intermedia; assay: Antimicrobial activity against Prevotella intermedia assessed as percent resistant isolates after 48 hrs by agar dilution method; assay type: functional
In short: (§2)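 CLSI agar dilution on recent Korean clinical anaerobe isolates. Inoculum 10^5 CFU per spot by replicator. Plates incubated in an anaerobic chamber at 37°C for 48 h. For piperacillin plus tazobactam, tazobactam was held constant at 4 μg/ml. Resistance and susceptibility rates derived from MICs.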

[5] = tested on: Peptostreptococcus anaerobius; assay: Antimicrobial activity against Peptostreptococcus anaerobius assessed as percent susceptible isolates after 48 hrs by agar dilution method; assay type: functional; in short: as §2
[6] = tested on: Parabacteroides distasonis; assay: Antimicrobial activity against Bacteroides distasonis after 48 hrs by agar dilution method; assay type: functional
In short: (§3)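 MICs on clinical anaerobe isolates by the CLSI agar dilution method. Inoculum of 10^5 CFU applied with a Steers replicator. Plates incubated 48 h at 37°C in an anaerobic chamber.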

[7] = tested on: Bacteroides ovatus; assay: Antimicrobial activity against Bacteroides ovatus assessed as percent susceptible isolates after 48 hrs by agar dilution method; assay type: functional
[8] = tested on: Actinomyces israelii; assay: Antimicrobial activity against Actinomyces israelii assessed as percent resistant isolates after 48 hrs by agar dilution method; assay type: functional; in short: as §2
[9] = tested on: Bifidobacterium adolescentis; assay: Antimicrobial activity against Bifidobacterium adolescentis assessed as percent resistant isolates after 48 hrs by agar dilution method; assay type: functional; in short: as §2
[10] = tested on: Bifidobacterium adolescentis; assay: Antimicrobial activity against Bifidobacterium adolescentis assessed as percent susceptible isolates after 48 hrs by agar dilution method; assay type: functional
[11] = tested on: Clostridioides difficile; assay: Antimicrobial activity against Clostridium difficile after 48 hrs by agar dilution method; assay type: functional
[12] = tested on: Hoylesella oralis; assay: Antimicrobial activity against Prevotella oralis assessed as percent resistant isolates after 48 hrs by agar dilution method; assay type: functional; in short: as §2
[13] = tested on: Bifidobacterium sp.; assay: Antimicrobial activity against Bifidobacterium sp. after 48 hrs by agar dilution method; assay type: functional; in short: as §3
[14] = tested on: Bacteroides fragilis; assay: Antimicrobial activity against Bacteroides fragilis assessed as percent susceptible isolates after 48 hrs by agar dilution method; assay type: functional
[15] = tested on: Prevotella buccae; assay: Antimicrobial activity against Prevotella buccae assessed as percent susceptible isolates after 48 hrs by agar dilution method; assay type: functional, Segatella buccae; in short: as §1
[16] = tested on: Bacteroides fragilis; assay: Antimicrobial activity against Bacteroides fragilis after 48 hrs by agar dilution method; assay type: functional; in short: as §3
[17] = tested on: Bacteroides caccae; assay: Antimicrobial activity against Bacteroides caccae assessed as percent resistant isolates after 48 hrs by agar dilution method; assay type: functional; in short: as §2
[18] = tested on: Phocaeicola vulgatus; assay: Antimicrobial activity against Bacteroides vulgatus after 48 hrs by agar dilution method; assay type: functional; in short: as §3
[19] = tested on: Fusobacterium mortiferum; assay: Antimicrobial activity against Fusobacterium mortiferum after 48 hrs by agar dilution method; assay type: functional; in short: as §1
[20] = tested on: Eubacterium sp.; assay: Antimicrobial activity against Eubacterium sp. assessed as percent susceptible isolates after 48 hrs by agar dilution method; assay type: functional; in short: as §1
[21] = tested on: Bifidobacterium adolescentis; assay: Antimicrobial activity against Bifidobacterium adolescentis after 48 hrs by agar dilution method; assay type: functional; in short: as §3
[22] = tested on: Actinomyces naeslundii; assay: Antimicrobial activity against Actinomyces naeslundii after 48 hrs by agar dilution method; assay type: functional; in short: as §3
[23] = tested on: Anaerococcus prevotii; assay: Antimicrobial activity against Anaerococcus prevotii assessed as percent resistant isolates after 48 hrs by agar dilution method; assay type: functional; in short: as §2
[24] = tested on: Clostridioides difficile; assay: Antimicrobial activity against Clostridium difficile assessed as percent resistant isolates after 48 hrs by agar dilution method; assay type: functional
[25] = tested on: Clostridium perfringens; assay: Antimicrobial activity against Clostridium perfringens after 48 hrs by agar dilution method; assay type: functional
[26] = tested on: Peptostreptococcus anaerobius; assay: Antimicrobial activity against Peptostreptococcus anaerobius after 48 hrs by agar dilution method; assay type: functional; in short: as §1
[27] = tested on: Anaerococcus prevotii; assay: Antimicrobial activity against Anaerococcus prevotii after 48 hrs by agar dilution method; assay type: functional; in short: as §3
[28] = tested on: Peptoniphilus asaccharolyticus; assay: Antimicrobial activity against Peptoniphilus asaccharolyticus assessed as percent susceptible isolates after 48 hrs by agar dilution method; assay type: functional; in short: as §1
[29] = tested on: Hoylesella oralis; assay: Antimicrobial activity against Prevotella oralis after 48 hrs by agar dilution method; assay type: functional; in short: as §1
[30] = tested on: Schaalia odontolytica; assay: Antimicrobial activity against Actinomyces odontolyticus after 48 hrs by agar dilution method in presence of 4 ug/ml beta-lactamase inhibitor Tazobactam; assay type: functional
In short: (§4)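 MICs by CLSI agar dilution for piperacillin combined with tazobactam, with tazobactam held constant at 4 μg/ml. Clinical anaerobe isolates inoculated at 10^5 CFU by Steers replicator. Plates kept in an anaerobic chamber at 37°C for 48 h.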

[31] = tested on: Hoylesella oralis; assay: Antimicrobial activity against Prevotella oralis assessed as percent susceptible isolates after 48 hrs by agar dilution method in presence of 4 ug/ml beta-lactamase inhibitor Tazobactam; assay type: functional
[32] = tested on: Eubacterium sp.; assay: Antimicrobial activity against Eubacterium sp. after 48 hrs by agar dilution method in presence of 4 ug/ml beta-lactamase inhibitor Tazobactam; assay type: functional; in short: as §1
[33] = tested on: Clostridium perfringens; assay: Antimicrobial activity against Clostridium perfringens after 48 hrs by agar dilution method in presence of 4 ug/ml beta-lactamase inhibitor Tazobactam; assay type: functional
In short: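 Agar dilution per CLSI on Korean clinical C. perfringens isolates. Tazobactam at a fixed 4 μg/ml with piperacillin. 10^5 CFU spotted by replicator, then 48 h at 37°C in an anaerobic chamber. MIC read.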

[34] = tested on: Parabacteroides distasonis; assay: Antimicrobial activity against Bacteroides distasonis after 48 hrs by agar dilution method in presence of 4 ug/ml beta-lactamase inhibitor Tazobactam; assay type: functional; in short: as §4
[35] = tested on: Schaalia odontolytica; assay: Antimicrobial activity against Actinomyces odontolyticus assessed as percent resistant isolates after 48 hrs by agar dilution method in presence of 4 ug/ml beta-lactamase inhibitor Tazobactam; assay type: functional; in short: as §2
[36] = tested on: Clostridioides difficile; assay: Antimicrobial activity against Clostridium difficile after 48 hrs by agar dilution method in presence of 4 ug/ml beta-lactamase inhibitor Tazobactam; assay type: functional; in short: as §1
[37] = tested on: Prevotella buccae; assay: Antimicrobial activity against Prevotella buccae after 48 hrs by agar dilution method in presence of 4 ug/ml beta-lactamase inhibitor Tazobactam; assay type: functional; conditions: Segatella buccae; in short: as §1
[38] = tested on: Phocaeicola vulgatus; assay: Antimicrobial activity against Bacteroides vulgatus after 48 hrs by agar dilution method in presence of 4 ug/ml beta-lactamase inhibitor Tazobactam; assay type: functional; in short: as §4
[39] = tested on: Fusobacterium necrogenes; assay: Antimicrobial activity against Fusobacterium necrogenes after 48 hrs by agar dilution method in presence of 4 ug/ml beta-lactamase inhibitor Tazobactam; assay type: functional; in short: as §1
[40] = tested on: Prevotella bivia; assay: Antimicrobial activity against Prevotella bivia after 48 hrs by agar dilution method in presence of 4 ug/ml beta-lactamase inhibitor Tazobactam; assay type: functional; in short: as §1

O=C(N[C@H](CO)[C@H](O)c1ccc([N+](=O)[O-])cc1)C(Cl)Cl [CHLORAMPHENICOL]
98%: Activity [7] | Activity [14]
8 µg/mL: MIC90 [1] | MIC90 [6] | MIC90 [18] | MIC90 [27] | MIC90 [29]
100%: Activity [5] | Activity [15] | Activity [28]
4 µg/mL: MIC50 [1] | MIC [6] | MIC50 [6] | MIC50 [11] | MIC50 [16] | MIC90 [16] | MIC [18] | MIC50 [18] | MIC50 [25] | MIC90 [25] | MIC50 [27] | MIC50 [29]
1 µg/mL: MIC [3] | MIC50 [3] | MIC [13] | MIC50 [13] | MIC [21] | MIC50 [21] | MIC [22] | MIC50 [22]
0%: Activity [4] | Activity [8] | Activity [9] | Activity [12] | Activity [17] | Activity [23] | Activity [24]
16 µg/mL: MIC90 [11]
2 µg/mL: MIC90 [3] | MIC90 [13] | MIC90 [21] | MIC90 [22] | MIC50 [26] | MIC90 [26]
92%: Activity [2] | Activity [10] | Activity [20]
0.13 µg/mL: MIC [19]

CCN1CCN(C(=O)N[C@@H](C(=O)N[C@@H]2C(=O)N3[C@@H]2SC(C)(C)[C@@H]3C(=O)O)c2ccccc2)C(=O)C1=O [PIPERACILLIN]
0.25 µg/mL: MIC50 [33] | MIC50 [25] | MIC50 [26] | MIC90 [27]
0%: Activity [4] | Activity [35] | Activity [8] | Activity [9] | Activity [23] | Activity [24]
1 µg/mL: MIC50 [3] | MIC50 [13] | MIC50 [21] | MIC50 [22]
4 µg/mL: MIC50 [36] | MIC50 [11] | MIC90 [37] | MIC90 [40]
≤ 0.03 µg/mL: MIC50 [37] | MIC50 [40]
16 µg/mL: MIC50 [1] | MIC90 [26] | MIC50 [29]
92%: Activity [2] | Activity [10] | Activity [20]
11%: Activity [12]
67%: Activity [14]
128 µg/mL: MIC90 [1] | MIC50 [6] | MIC50 [18] | MIC90 [29]
0.06 µg/mL: MIC [19]
0.03 µg/mL: MIC [39]
64 µg/mL: MIC90 [34] | MIC90 [38]
0.125 µg/mL: MIC50 [27]
> 256 µg/mL: MIC90 [6] | MIC90 [16] | MIC90 [18]
8 µg/mL: MIC90 [30] | MIC90 [32] | MIC90 [3] | MIC50 [34] | MIC90 [36] | MIC90 [11] | MIC90 [13] | MIC50 [16] | MIC90 [21] | MIC90 [22] | MIC50 [38]
100%: Activity [31] | Activity [5] | Activity [28]
78%: Activity [15]
42%: Activity [7]
0.5 µg/mL: MIC50 [30] | MIC50 [32] | MIC90 [33] | MIC90 [25]
51%: Activity [17]

CO[C@@]1(NC(=O)C2SC(=C(C(N)=O)C(=O)O)S2)C(=O)N2C(C(=O)O)=C(CSc3nnnn3C)CS[C@@H]21 (some centres not stated) [CEFOTETAN]
8 µg/mL: MIC [11] | MIC50 [11] | MIC50 [16]
100%: Activity [28]
2 µg/mL: MIC90 [27]
89%: Activity [7]
64 µg/mL: MIC90 [1] | MIC90 [3] | MIC90 [13] | MIC90 [16] | MIC90 [21] | MIC90 [22] | MIC90 [26] | MIC90 [29]
> 128 µg/mL: MIC50 [6] | MIC90 [6] | MIC50 [18] | MIC90 [18]
4 µg/mL: MIC50 [1] | MIC50 [3] | MIC50 [13] | MIC50 [21] | MIC50 [22] | MIC50 [26] | MIC50 [29]
0.06 µg/mL: MIC [19]
1 µg/mL: MIC90 [25] | MIC50 [27]
0.25 µg/mL: MIC50 [25]
17%: Activity [12] | Activity [24]
0%: Activity [4] | Activity [9] | Activity [23]
86%: Activity [17]
128 µg/mL: MIC90 [11]
15%: Activity [8]
71%: Activity [14]
62%: Activity [5]
85%: Activity [2] | Activity [10] | Activity [20]
72%: Activity [15]
